For the first experiment, the species on record is Cavia porcellus. Briefly: Compound was tested in vitro for positive chronotropic action.
Conditions: not given
In kind it is functional. A digest of the protocol:
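Isolated right atrium from male Hartley guinea pig (300–500 g) in Krebs–Henseleit, 95% O2–5% CO2, 25 °C, 0.5 g tension. Cumulative compound concentrations, at least five spanning the EC20. Beating rate recorded by cardiotachometer triggered by isometric contraction. Value is the concentration raising the unstimulated rate by 20% (EC20). DMSO below 0.5% final.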
The compound `CCCN1C(=O)N2CCCCN=C2c2[nH]cnc21` registered an EC20 greater than 100 µM.
The same measure, in the same setting: the value for `CCCN1C(=O)N2CCCCN=C2c2ncn(CCC)c21` was greater than 100 µM; that for `CCCN1C(=O)N2CCCN=C2c2ncn(CCC)c21` was greater than 100 µM; that for `CCCn1cnc2c1c1nccn1c(=O)n2CCC` was 84 µM.
The same measure, in the same setting: with `CCCN1C(=O)N2CCCN=C2c2c1ncn2CCC` the figure was greater than 100 µM; with `CCCN1C(=O)N2CCCN=C2c2[nH]cnc21`, greater than 100 µM; with `CCCN1C(=O)N2CCN=C2c2[nH]cnc21`, greater than 100 µM.
`CCCN1C(=O)N2CCN=C2c2c1ncn2CCC` displayed an EC20 greater than 100 µM.
As to `CCCn1c(=O)n2nnnc2c2[nH]cnc21`, the EC20 was greater than 100 µM.
`CCCn1cnc2c1n(CCC)c(=O)n1nnnc21` gave an EC20 greater than 100 µM.
The compound `CCCn1cnc2c1c1nnnn1c(=O)n2CCC` yielded an EC20 greater than 100 µM.
On the same count and under the same terms, with `CCCn1c(=O)n2ccnc2c2[nH]cnc21` the figure was 90 µM.
Turning to `CCCn1cnc2c1n(CCC)c(=O)n1ccnc21`, the 20% effect level (EC20) was put at 19 µM.
Compound `CCCN1C(=O)N2CCN=C2c2ncn(CCC)c21` displayed a 20% effect concentration (EC20) greater than 100 µM.
In the case of `Nc1cc(-c2ccncc2)c[nH]c1=O` [INAMRINONE], the 20% effect concentration (EC20) turned out to be 62 µM. In other words, the double-digit micromolar range.

For another experiment, the species on record is Cavia porcellus. The experiment is described as follows: In vitro positive chronotropic effect.
Conditions: not given
The experiment is classed as functional. In short, it runs like this:
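Isolated right atrium from male Hartley guinea pigs (300–500 g) in Krebs–Henseleit, 25 °C, 95% O2–5% CO2, 0.5 g tension. Cumulative compound concentrations; beating rate recorded by cardiotachometer triggered by isometric contraction. EC20 is the concentration raising unstimulated rate by 20%, from over five concentrations. DMSO below 0.5% final.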
In the case of `CCCCOc1cc(CC2CNC(=O)N2)ccc1OC` (stereo unspecified) [RO-201724], the EC20 was greater than 100 µM.
Still for that read-out and setting: the value for `Cn1c(=O)c2nc[nH]c2n(C)c1=O.O` [THEOPHYLLINE] was 88 µM.

The next experiment deals with Phosphodiesterase 1 (Homo sapiens, UniProt P54750+Q01064+Q14123). The experiment is described as follows: Inhibitory activity against PDE1 from cerebral cortex. In kind it is tissue-based.
Conditions: not given
A digest of the protocol: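 PDE I (Ca2+/calmodulin-stimulated, cerebral cortex) and PDE III (cGMP-inhibited, heart) isolated by the Reeves method. […] IC50 fitted by nonlinear least squares. Final DMSO below 0.5%.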
For `CCCN1C(=O)N2CCCCN=C2c2[nH]cnc21`, the IC50 is greater than 100 µM.
In turn, `CCCN1C(=O)N2CCCCN=C2c2ncn(CCC)c21` gave an IC50 greater than 100 µM.
For the compound `CCCN1C(=O)N2CCCN=C2c2ncn(CCC)c21`, the IC50 is greater than 100 µM.
Turning to `CCCn1cnc2c1c1nccn1c(=O)n2CCC`, the IC50 stood at 14 µM.
In turn, `CCCN1C(=O)N2CCCN=C2c2c1ncn2CCC` came in with an IC50 greater than 100 µM.
`CCCN1C(=O)N2CCCN=C2c2[nH]cnc21` gave an IC50 greater than 100 µM.
`CCCN1C(=O)N2CCN=C2c2[nH]cnc21` registered an IC50 greater than 100 µM.
In the case of `CCCN1C(=O)N2CCN=C2c2c1ncn2CCC`, the IC50 is greater than 100 µM.
`CCCn1c(=O)n2nnnc2c2[nH]cnc21` registered a half-maximal inhibitory concentration (IC50) greater than 100 µM.
`CCCn1cnc2c1n(CCC)c(=O)n1nnnc21` gave an IC50 greater than 100 µM.
Consider `CCCn1cnc2c1c1nnnn1c(=O)n2CCC`, for which the IC50 was greater than 100 µM.
On the same count and under the same terms, with `CCCn1c(=O)n2ccnc2c2[nH]cnc21` the figure was greater than 100 µM.
`CCCn1cnc2c1n(CCC)c(=O)n1ccnc21` had an IC50 of 40 µM.
In the case of `CCCN1C(=O)N2CCN=C2c2ncn(CCC)c21`, the half-maximal inhibitory concentration (IC50) was greater than 100 µM.
With `Nc1cc(-c2ccncc2)c[nH]c1=O` [INAMRINONE], the IC50 is greater than 300 µM.
`CCCCOc1cc(CC2CNC(=O)N2)ccc1OC` (stereo unspecified) [RO-201724] returned an IC50 greater than 300 µM.
Regarding `Cn1c(=O)c2nc[nH]c2n(C)c1=O.O` [THEOPHYLLINE], the IC50 is 356 µM.

A further experiment deals with Phosphodiesterase 3 (Homo sapiens, UniProt Q14432+Q13370). The experiment is described as follows: Inhibitory activity against Phosphodiesterase 3 from heart. The experiment is classed as protein assay.
Conditions: not given
A digest of the protocol: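 PDE I (Ca2+/calmodulin-stimulated, cerebral cortex) and PDE III (cGMP-inhibited, heart) isolated by the Reeves method. IC50 fitted by nonlinear least squares. Final DMSO below 0.5%.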
In turn, `CCCN1C(=O)N2CCCCN=C2c2[nH]cnc21` returned an IC50 greater than 100 µM.
Still for that read-out and setting: the value for `CCCN1C(=O)N2CCCCN=C2c2ncn(CCC)c21` was greater than 100 µM; that for `CCCN1C(=O)N2CCCN=C2c2ncn(CCC)c21` was greater than 100 µM.
Regarding `CCCn1cnc2c1c1nccn1c(=O)n2CCC`, the IC50 was greater than 100 µM.
In turn, `CCCN1C(=O)N2CCCN=C2c2c1ncn2CCC` came in with an IC50 greater than 100 µM.
Compound `CCCN1C(=O)N2CCCN=C2c2[nH]cnc21` returned a half-inhibitory concentration (IC50) greater than 100 µM.
For `CCCN1C(=O)N2CCN=C2c2[nH]cnc21`, the IC50 was greater than 100 µM.
Turning to `CCCN1C(=O)N2CCN=C2c2c1ncn2CCC`, the IC50 was greater than 100 µM.
Compound `CCCn1c(=O)n2nnnc2c2[nH]cnc21` showed an IC50 greater than 100 µM.
Regarding `CCCn1cnc2c1n(CCC)c(=O)n1nnnc21`, the IC50 is greater than 100 µM.
For the compound `CCCn1cnc2c1c1nnnn1c(=O)n2CCC`, the concentration for half-maximal inhibition (IC50) is greater than 100 µM.
Same read-out and setting: the value for `CCCn1c(=O)n2ccnc2c2[nH]cnc21` was greater than 100 µM; that for `CCCn1cnc2c1n(CCC)c(=O)n1ccnc21` was greater than 100 µM; that for `CCCN1C(=O)N2CCN=C2c2ncn(CCC)c21` was greater than 100 µM.
Turning to `CCCCOc1cc(CC2CNC(=O)N2)ccc1OC` (stereo unspecified) [RO-201724], the IC50 is greater than 300 µM.

A further experiment concerns Suncus murinus. The experiment is described as follows: (§1) Emetic effect in shrews at 30 mg/kg peroral dose, 0 of 3 animals affected. The experiment is classed as functional. Particulars: route oral.
`CCCN1C(=O)N2CCN=C2c2ncn(CCC)c21` gave an Emesis of 0.

For another experiment, the system named is Suncus murinus. Briefly: Emetic effect in shrews at 100 mg/kg peroral dose, 0 of 3 animals affected. Conditions: route oral. The experiment is classed as functional.
Compound `CCCN1C(=O)N2CCN=C2c2ncn(CCC)c21` yielded an Emesis of 0.

Another experiment concerns Suncus murinus. Described as §1. The experiment is classed as functional. Particulars: route oral.
Regarding `CCCN1C(=O)N2CCN=C2c2ncn(CCC)c21`, the Emesis was 0.

Another experiment relates to Suncus murinus. The experiment is described as follows: Emetic effect in shrews at 10 mg/kg peroral dose, 3 of 3 animals affected. In kind it is functional. Particulars: route oral.
As for `CCCn1cnc2c1n(CCC)c(=O)n1ccnc21`, the Emesis is listed as 3.
Take `COc1ccc(C2CNC(=O)C2)cc1OC1CCCC1` (stereo unspecified) [ROLIPRAM]: the Emesis came to 3.

The next experiment concerns Suncus murinus. The experiment is described as follows: Emetic effect in shrews at 30 mg/kg peroral dose, 3 of 3 animals affected. The experiment is classed as functional. Particulars: route oral.
Compound `CCCCn1c(=O)c2c(ncn2CC(C)=O)n(CCCC)c1=O` [DENBUFYLLINE] had an Emesis of 3.

The species named for the next experiment is Cavia porcellus. Briefly: Tested in vitro for tracheal relaxation. In kind it is functional. Particulars: Trachea. In short, it runs like this:
(§2)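 Tracheal ring-chains from male Hartley guinea pigs (300–500 g), 37 °C Krebs–Henseleit pH 7.4, 95% O2–5% CO2, 0.5 g tension, isometric recording. After full relaxation with 1.0 μM isoprenaline and washout, spontaneous tone redeveloped. Cumulative compound concentrations then given, at least five spanning the EC50.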
As for `CCCN1C(=O)N2CCCCN=C2c2[nH]cnc21`, the midpoint of the response, the EC50, lay at 53 µM.
Consider `CCCN1C(=O)N2CCCCN=C2c2ncn(CCC)c21`, for which the response was half-maximal at 2.5 µM (EC50).
The same measure, in the same setting: the value for `CCCN1C(=O)N2CCCN=C2c2ncn(CCC)c21` was 2.1 µM; that for `CCCn1cnc2c1c1nccn1c(=O)n2CCC` was 0.7 µM; that for `CCCN1C(=O)N2CCCN=C2c2c1ncn2CCC` was 8.2 µM.
The compound `CCCN1C(=O)N2CCCN=C2c2[nH]cnc21` had an EC50 of 22 µM.
In turn, `CCCN1C(=O)N2CCN=C2c2[nH]cnc21` came in with an EC50 of 31 µM. The EC50 values of the last two compounds are within 1.5-fold of each other.
In turn, `CCCN1C(=O)N2CCN=C2c2c1ncn2CCC` yielded an EC50 of 2.5 µM.
In turn, `CCCn1c(=O)n2nnnc2c2[nH]cnc21` registered an EC50 greater than 100 µM.
Consider `CCCn1cnc2c1n(CCC)c(=O)n1nnnc21`, for which a half-maximal response (EC50) required 68 µM.
Turning to `CCCn1cnc2c1c1nnnn1c(=O)n2CCC`, the midpoint of the response, the EC50, lay at 51 µM.
In turn, `CCCn1c(=O)n2ccnc2c2[nH]cnc21` gave a concentration giving a half-maximal response (EC50) of 1.6 µM.
In turn, `CCCn1cnc2c1n(CCC)c(=O)n1ccnc21` showed an EC50 of 0.5 µM.
For the compound `CCCN1C(=O)N2CCN=C2c2ncn(CCC)c21`, the EC50 came to 1 µM.
As to `Nc1cc(-c2ccncc2)c[nH]c1=O` [INAMRINONE], a half-maximal response (EC50) required 7.4 µM. Compared with the last compound, the EC50 is about 7.4-fold higher.

For a further experiment, the species on record is Cavia porcellus. The experiment is described as follows: In vitro guinea pig tracheal relaxation. Conditions: Trachea. In kind it is functional. A digest of the protocol: as §2
As for `CCCCOc1cc(CC2CNC(=O)N2)ccc1OC` (stereo unspecified) [RO-201724], the EC50 amounted to 0.12 µM.

For a further experiment, the species on record is Cavia porcellus. The experiment is described as follows: Negative inotropic response to adenosine in guinea pig left atrium. The experiment is classed as functional. Particulars: Cardiac atrium, read-out: pA2 (converted).
For the compound `Cn1c(=O)c2nc[nH]c2n(C)c1=O.O` [THEOPHYLLINE], the Kb is 29.5 µM.

The next experiment addresses Phosphodiesterase 4 (Homo sapiens, UniProt P27815+Q08499+Q07343+Q08493). Briefly: Inhibitory activity against Phosphodiesterase 4 from cerebral cortex.
Conditions: not given
`CCCN1C(=O)N2CCCCN=C2c2[nH]cnc21` yielded an IC50 greater than 100 µM.
`CCCN1C(=O)N2CCCCN=C2c2ncn(CCC)c21` displayed an IC50 of 13 µM.
Compound `CCCN1C(=O)N2CCCN=C2c2ncn(CCC)c21` had an IC50 of 4.7 µM.
`CCCn1cnc2c1c1nccn1c(=O)n2CCC` yielded an IC50 of 1.9 µM.
Turning to `CCCN1C(=O)N2CCCN=C2c2c1ncn2CCC`, the IC50 was 49 µM.
The same measure, in the same setting: with `CCCN1C(=O)N2CCCN=C2c2[nH]cnc21` the figure was greater than 100 µM; with `CCCN1C(=O)N2CCN=C2c2[nH]cnc21`, greater than 100 µM; with `CCCN1C(=O)N2CCN=C2c2c1ncn2CCC`, 5.1 µM.
`CCCn1c(=O)n2nnnc2c2[nH]cnc21` came in with an IC50 greater than 100 µM.
Same read-out and setting: the value for `CCCn1cnc2c1n(CCC)c(=O)n1nnnc21` was 39 µM; that for `CCCn1cnc2c1c1nnnn1c(=O)n2CCC` was 18 µM; that for `CCCn1c(=O)n2ccnc2c2[nH]cnc21` was 3.1 µM.
`CCCn1cnc2c1n(CCC)c(=O)n1ccnc21` had an IC50 of 1.4 µM.
Turning to `CCCN1C(=O)N2CCN=C2c2ncn(CCC)c21`, the IC50 was 1.6 µM.

(Values after ChEMBL document CHEMBL1130176, “Selective inhibitors of cyclic AMP-specific phosphodiesterase: heterocycle-condensed purines” (J Med Chem, 1997).)
